Sampled rows, rich in hits. Any-hit rate of the full collection: about 2.5%.
SENP1 FRET inh: inhibitors of human SENP1 SUMO protease catalytic domain. Q9P0U3. 360,000 compounds, 0.21% hits. inhibition, % at 10 µM. recombinant SENP1 catalytic domain, CyPet-SUMO1-YPet FRET cleavage. AID 624204;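 active = inhibition at least 30% at 10 µM, raw YFP signal under a set limit, fluorescence ratio 0.5 to 1.5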
Target sequence (Q9P0U3 419-644 limits assumed): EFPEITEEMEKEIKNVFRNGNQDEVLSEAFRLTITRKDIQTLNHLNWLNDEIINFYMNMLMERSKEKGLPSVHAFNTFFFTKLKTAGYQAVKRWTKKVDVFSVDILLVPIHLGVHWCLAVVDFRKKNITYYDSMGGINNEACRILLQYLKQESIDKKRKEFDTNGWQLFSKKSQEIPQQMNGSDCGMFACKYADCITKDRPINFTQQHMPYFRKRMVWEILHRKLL
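Controls: no-enzyme wells low, DMSO-plus-enzyme wells high control. Test system: human recombinant His6-tagged SENP1 catalytic domain enzyme. Reagent: SFCypet-SUMO1-SFYpet FRET protein substrate, 25 nM final. Doses: one dose per compound, 10 µM, 0.5% DMSO. Detection: FRET, CFP and YFP emission. Timing: 50 min reaction at room temperature.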
SENP8 block-1: inhibitors of human SENP8 protease. purified SENP8, Z-RLRGG-aminoluciferin cleavage, luminescence. inhibition, % at 10 µM. Q96LD8. 330,000 compounds, 1.2% hits; in the data active = inhibition above about 50%
Target sequence (Q96LD8 whole entry, looked up): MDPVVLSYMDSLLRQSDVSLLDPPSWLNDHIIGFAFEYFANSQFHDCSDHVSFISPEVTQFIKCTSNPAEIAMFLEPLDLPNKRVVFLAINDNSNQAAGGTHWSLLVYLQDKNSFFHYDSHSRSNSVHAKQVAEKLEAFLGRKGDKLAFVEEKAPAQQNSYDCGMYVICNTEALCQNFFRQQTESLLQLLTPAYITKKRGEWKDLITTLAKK
SENP8 block-2: inhibitors of human SENP8 protease. Q96LD8. recombinant SENP8, Nedd8 substrate fluorescence. inhibition, % at 20 µM. 360,000 compounds, 0.64% hits; in the data active = inhibition mostly above about 40%, no sharp cut-off; inactive = mostly below about 27%
SENP6 block: blocks the human protease SENP6; Q9GZR1; Recombinant SENP6 catalytic domain, aminoluciferin luminescence; inhibition, % at 10 µM; 330,000 compounds, 1.8% hits; AID 2599;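 active = inhibition above about 50% at the single tested dose, limit read from the data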
SENP7 inh: blocks the human protease SENP7; inhibition, % at 5 µM; AID 434973; Q9BQF6; 330,000 compounds, 1.5% hits; recombinant SENP7, Z-RLRGG-aminoluciferin luminescence, 40 min;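 active = inhibition above about 50% at the single test dose, limit read from the data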
SENP8 conf: confirmation of human SENP8 protease inhibitors | shares compounds with SENP7 inh | Recombinant SENP8, Z-RLRGG-aminoluciferin luminescence, 60 min | AID 488912 | inhibition, % at 12.5 µM | 6,200 compounds, 40% hits;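 active = mean inhibition across replicates above about 50%, limit read from the data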
SENP6 confirm: confirmation of human SENP6 protease inhibitors; shares compounds with SENP7 inh; recombinant SENP6, Z-RLRGG-aminoluciferin luminescence; inhibition, % at 12.5 µM; 6,200 compounds, 58% hits; AID 488915
SENP7 confirm: human SENP7 inhibition, confirmed; AID 488917; recombinant SENP7, Z-RLRGG-aminoluciferin luminescence, 40 min; inhibition, % at 12.5 µM; shares compounds with SENP7 inh; 6,200 compounds, 69% hits
Casp3 SENP sel: inhibits human caspase-3 in SENP selectivity test; shares compounds with SENP7 inh; purified caspase-3, Z-DEVD-aminoluciferin luminescence, 60 min; inhibition, % at 12.5 µM; 6,200 compounds, 60% hits; AID 488918;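 active = mean inhibition above about 50%, limit read from the data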
Target sequence (P42574 28-227 limits assumed): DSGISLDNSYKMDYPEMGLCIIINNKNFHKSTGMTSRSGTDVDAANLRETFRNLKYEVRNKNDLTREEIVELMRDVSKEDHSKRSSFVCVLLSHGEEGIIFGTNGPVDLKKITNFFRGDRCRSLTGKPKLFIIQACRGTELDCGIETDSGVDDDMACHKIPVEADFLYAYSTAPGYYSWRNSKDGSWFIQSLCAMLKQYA
SENP luc ctr: luminescence interference (SENP counter-screen) | shares compounds with SENP7 inh | Pre-incubated SENP8/Z-RLRGG-aminoluciferin, luciferase luminescence interference | inhibition, % at 12.5 µM | 6,200 compounds, 39% hits | AID 488919;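 active = mean inhibition above about 50% when retested at one dose, limit read from the data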
Large screens that a line does not name were inactive (follow-up assays come after a bar, where shown).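 Rule for the calls, unless noted: active = mean inhibition above about 50% in the one-dose retest (limit read from the data); inactive = the rest.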

Cc1ccccc1NC(=O)Nc1ccc2c(c1)CCC2	SENP6 block 70.3, SENP7 inh 83.8 | SENP8 conf inactive | SENP6 confirm inactive | SENP7 confirm inactive | Casp3 SENP sel inactive | SENP luc ctr inactive
CCCOC(=O)c1ccc(NC(=O)/C=C/c2cccs2)cc1	SENP6 block 75 | SENP8 conf inactive | SENP6 confirm inactive | SENP7 confirm 57 | Casp3 SENP sel inactive | SENP luc ctr inactive
CN1CCc2nc(SCc3ccc(Cl)cc3)c(C#N)c(-c3cccs3)c2C1	SENP8 block-1 69, SENP6 block 76 (no result: SENP1 FRET inh, SENP8 block-2) | SENP8 conf inactive | SENP6 confirm inactive | SENP7 confirm inactive | Casp3 SENP sel inactive | SENP luc ctr inactive
CN(C)S(=O)(=O)c1ccc(C(=O)Nc2ccccc2C(=O)NCCCN2CCOCC2)cc1	none
Cc1[nH]n(-c2ccc([N+](=O)[O-])cc2)c(=O)c1C=NCCN1CCN(C(=O)c2ccc(Br)cc2)CC1	SENP6 block 64, SENP7 inh 88 | SENP8 conf inactive | SENP6 confirm inactive | SENP7 confirm inactive | Casp3 SENP sel 55 | SENP luc ctr 56
O=C(/C=C/Nc1ccc(F)c(F)c1)c1cccs1	SENP8 block-1 85.5, SENP6 block 90.0, SENP7 inh 82.9 | SENP8 conf 67.7 | SENP6 confirm 88.8 | SENP7 confirm 98.6 | Casp3 SENP sel 83.1 | SENP luc ctr inactive
CC(C)(C)c1ccc(S(=O)(=O)NC(=O)C2(C)CCN2C(=O)c2cccc3ccccc23)cc1 (stereo not given)	none (no result: SENP8 block-1, SENP6 block, SENP7 inh)
O=C(CSC(=S)N1CCN(c2ccccc2)CC1)Nc1nc(-c2ccccc2)c(-c2ccccc2)o1	none
O=C(c1ccccc1)C(O)C(c1ccccc1)N1CCOCC1 (stereo not given)	none
O=C(C(=O)N1CCC(c2ccccc2)CC1)c1ccc(F)c(F)c1	none (no result: SENP8 block-1, SENP6 block, SENP7 inh)
CC(C)Cc1csc(NC(=O)c2ccc(Br)cc2)c1C(=O)O	SENP8 block-1 87.6, SENP6 block 93.8 | SENP8 conf 92.2 | SENP6 confirm 94.0 | SENP7 confirm 92.5 | Casp3 SENP sel 80.3 | SENP luc ctr 58.4
O=C(O)c1ccc(-c2noc(-c3ccccc3F)n2)cc1	SENP8 block-1 96.0, SENP6 block 99.0, SENP7 inh 98.7 | SENP8 conf 100.0 | SENP6 confirm 100.9 | SENP7 confirm 104.0 | Casp3 SENP sel 100.0 | SENP luc ctr 95.1
CCCc1cc(=O)oc2cc(C)cc(OCC(=O)Nc3ccccn3)c12	none
Cc1c(C(=O)O)cnc2cc(-c3ccc(Cl)cc3)nn12	SENP8 block-1 82.2, SENP6 block 90.7, SENP7 inh 82.5 | SENP8 conf 89.2 | SENP6 confirm 88.0 | SENP7 confirm 99.6 | Casp3 SENP sel 92.9 | SENP luc ctr 87.3
O=C(Nc1ccccc1)[C@@H]1CC=C[C@@H]2CCN(C3CCCCC3)C(=O)[C@@H]21	none
Cc1ccc(C(=O)Nc2nc(=O)n(C)s2)cc1	none
Cc1ccc(S(=O)(=O)/N=C2\C=C(Nc3ccc(O)cc3)C(=O)c3ccccc32)cc1	SENP8 block-1 90, SENP8 block-2 80, SENP6 block 84, SENP7 inh 64 | SENP8 conf 90 | SENP6 confirm 95 | SENP7 confirm 86 | Casp3 SENP sel 94 | SENP luc ctr inactive
COc1ccc(OC)c(S(=O)(=O)Oc2ccc(N)c3ccccc23)c1	SENP8 block-1 72, SENP6 block 94 | SENP8 conf inactive | SENP6 confirm inactive | SENP7 confirm inactive | Casp3 SENP sel inactive | SENP luc ctr inactive
Cc1ccn2cc(-c3ccc(NC(=O)c4ccco4)cc3)nc2c1	SENP6 block 76, SENP7 inh 64 | SENP8 conf 55 | SENP6 confirm 53 | SENP7 confirm 86 | Casp3 SENP sel 74 | SENP luc ctr inactive
C/C(=N/N=C/c1ccccc1O)c1ccccc1O	SENP8 block-1 54.6, SENP6 block 59.8, SENP7 inh 86.0 | SENP8 conf inactive | SENP6 confirm inactive | SENP7 confirm inactive | Casp3 SENP sel inactive | SENP luc ctr inactive
CSc1ccccc1-c1nnc(-c2ccc(Cl)cc2Cl)o1	none
Cc1nc2sc(-c3ccccc3)nn2c(=O)c1Br	SENP8 block-1 60.4, SENP6 block 75.2, SENP7 inh 73.1 | SENP8 conf inactive | SENP6 confirm inactive | SENP7 confirm inactive | Casp3 SENP sel 60.9 | SENP luc ctr inactive
O=C(O)C1=C(C(=O)Nc2ccc(F)c(Cl)c2)CCCC1	none
Cc1cc(NS(=O)(=O)c2ccc(NC(=O)C(c3ccccc3)c3ccccc3)cc2)no1	none
O=C(Nc1scc(-c2ccccc2)c1C(=O)O)c1ccccc1F	SENP8 block-1 68.0, SENP6 block 74.7 | SENP8 conf 82.2 | SENP6 confirm 78.7 | SENP7 confirm 90.2 | Casp3 SENP sel 85.1 | SENP luc ctr 79.8
CCc1cccc(C)c1NC(=S)NCC(c1cccnc1)N1CCOCC1 (stereo not given)	none
COc1ccc(N2C(=O)CSC(c3ccccc3)C2=O)cc1 (stereo not given)	none
CCCCC#Cc1ccc2c(c1)COc1c3ccccc3nn1-2	SENP8 block-1 79, SENP6 block 85, SENP7 inh 81 | SENP8 conf inactive | SENP6 confirm inactive | SENP7 confirm inactive | Casp3 SENP sel 67 | SENP luc ctr inactive
CCOC(=O)Cc1csc(NC(=O)CSc2ncnc3c2cnn3-c2ccc(OC)cc2)n1	SENP8 block-1 71.1, SENP6 block 74.8, SENP7 inh 52.0 | SENP8 conf inactive | SENP6 confirm 68.6 | SENP7 confirm 59.4 | Casp3 SENP sel 84.1 | SENP luc ctr inactive
Cc1nc2cc(-c3ccc(F)cc3)[nH]n2c(=O)c1C	none
O=C(Nc1cccnc1)c1cc(-c2ccc(Cl)c(Cl)c2)on1	SENP6 block 55.4, SENP7 inh 76.0 | SENP8 conf inactive | SENP6 confirm inactive | SENP7 confirm inactive | Casp3 SENP sel inactive | SENP luc ctr inactive
COc1ccc(NC(=O)N(CCO)Cc2cc3c(C)cc(C)cc3[nH]c2=O)cc1	none
Cc1ccc(Nc2ccc(C(=O)O)cc2N)cc1	SENP8 block-1 94.4, SENP6 block 97.7, SENP7 inh 98.1 (no result: SENP1 FRET inh, SENP8 block-2) | SENP8 conf 97.9 | SENP6 confirm 99.0 | SENP7 confirm 102.0 | Casp3 SENP sel 89.2 | SENP luc ctr 97.1
COc1cc(/C=N/Nc2nncc3ccccc23)cc(OC)c1OC	SENP8 block-1 59, SENP6 block 70, SENP7 inh 78 | SENP8 conf 77 | SENP6 confirm 75 | SENP7 confirm 94 | Casp3 SENP sel 82 | SENP luc ctr 71
C#CCn1cnc2c(cnn2-c2ccc(C)c(C)c2)c1=O	none
O=C(O)c1cc(NN=C2c3ccccc3-c3ccccc32)ccc1Cl	none
COc1ccc(CCNC(=O)CC(=O)N/N=C\c2ccc(OCC(N)=O)cc2)cc1OC	none (no result: SENP8 block-1, SENP6 block, SENP7 inh)
Cc1ccc2oc(-c3cccc(NC(=O)Cn4cnc5c(=O)n(C)c(=O)n(C)c54)c3)nc2c1	none (no result: SENP1 FRET inh, SENP8 block-2)
